We go through 8 molecules from PMC3245783 (Nature neuroscience, 2011).

Each structure is given as a SMILES string.

For test [1], the target named is T1, FLAT-expressing Hek293 cells (Rattus norvegicus, UniProt P97612, DEL9-76).
T1 sequence (P97612 with tags, fused parts or gaps DEL9-76): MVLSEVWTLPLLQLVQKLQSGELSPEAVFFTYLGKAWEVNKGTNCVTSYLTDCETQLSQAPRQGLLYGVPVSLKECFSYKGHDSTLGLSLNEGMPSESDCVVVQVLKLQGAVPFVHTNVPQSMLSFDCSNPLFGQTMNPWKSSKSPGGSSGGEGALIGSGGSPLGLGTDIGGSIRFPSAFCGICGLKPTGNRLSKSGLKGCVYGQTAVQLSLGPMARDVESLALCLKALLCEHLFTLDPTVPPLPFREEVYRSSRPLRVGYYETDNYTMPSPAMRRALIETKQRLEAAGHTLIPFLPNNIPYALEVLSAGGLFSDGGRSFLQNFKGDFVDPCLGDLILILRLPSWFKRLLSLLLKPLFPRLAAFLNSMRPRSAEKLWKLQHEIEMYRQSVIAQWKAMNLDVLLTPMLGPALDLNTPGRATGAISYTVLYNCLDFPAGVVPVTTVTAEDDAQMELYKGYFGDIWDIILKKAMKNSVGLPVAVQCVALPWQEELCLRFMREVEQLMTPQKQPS
As to the kind of experiment: [3H]-anandamide accumulation in FLAT-expressing Hek293 cells. In kind it is cell-based.

The subject of test [2] is formalin-induced nocifensive behavior. In words: Formalin-induced pain behavior in mice. In kind it is in vivo, mouse. To be noted: formalin test, antagonist 1 mg-kg^-1, i.p. The method, boiled down: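 Mice get intraplantar 5% formalin (20 μL). Nocifensive behaviour is scored in phase I (0–5 min) and phase II (5–45 min). Test compound is given i.p. at 0.01–1 mg-kg−1. In the antagonism arm, CB1, CB2 and TRPV-1 antagonists are each given at 1 mg-kg−1 i.p. Six mice per group; mean±SEM; two-way ANOVA with Bonferroni versus vehicle-injected controls.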

For `CCCCC/C=C\C/C=C\C/C=C\C/C=C\CCCC(=O)NCCO` [anandamide, N-arachidonoylethanolamine], the “effect on [3H]-anandamide accumulation” value in test [1] (non-radioactive anandamide 100 μM) is given as “prevented”.

As for `CCCCCCCC/C=C\CCCCCCCC(=O)N[C@H](CO)Cc1ccc(O)cc1` [OMDM-1], the “effect on [3H]-anandamide accumulation” value in test [1] (FLAT-expressing Hek293 cells) is listed as “prevented”.

For `COc1ccc(C(=O)c2c(C)n(CCN3CCOCC3)c3cc(I)ccc23)cc1` [AM630], in test [2], the “effect of antagonist on antinociceptive actions of systemic ARN272” value (“effect of antagonist” below) is “ineffective”.

`CCCCCC=CCC=CCC=CCC=CCCCC(=O)Nc1ccc(O)cc1` [AM404, N-(4-hydroxyphenyl)-eicosa-5,8,11,14-tetraenamide]: the half-maximal inhibitory concentration (IC50) in test [1] was determined as 4 µM.

Take `CC(C)(C)c1ccc(/C=C/C(=O)Nc2ccc3c(c2)OCCO3)cc1` [AMG9810]: in test [2], the “effect of antagonist” value is on record as “ineffective”.

Take `CCCCC/C=C\C/C=C\C/C=C\C/C=C\CCCC(=O)Nc1ccc(O)cc1C` [VDM11]: the “effect on [3H]-anandamide accumulation” value in test [1] (FLAT-expressing Hek293 cells) is given as “prevented”.

In the case of `CCCCC/C=C\C/C=C\C/C=C\C/C=C\CCCC(=O)NCc1ccoc1` [UCM707], the “effect on [3H]-anandamide accumulation” value in test [1] (FLAT-expressing Hek293 cells) is listed as “prevented”.

On to `Cc1c(C(=O)NN2CCCCC2)nn(-c2ccc(Cl)cc2Cl)c1-c1ccc(I)cc1` [AM251], for which the “effect of antagonist” value in test [2] is given as “suppressed”.
